Laboratory results reported in ChEMBL document CHEMBL4680287, “Ibrexafungerp: An orally active β-1,3-glucan synthesis inhibitor” (Bioorg Med Chem Lett, 2021).

Tests used:
Aspergillus fumigatus [1] = test: Antifungal activity against Aspergillus fumigatus MF5668 infected in ip dosed DBA/2N mouse assessed as 50% mouse survival administered bid administered for 7 days starting from 15 to 30 mins post infection and measured up to 21 days; details: 168 h
[2] = Inhibition of beta-1,3-glucan synthase in Candida albicans MY1055 microsomal membrane assessed as inhibition of TCA-insoluble material formation using UDP-[3H]-glucose as substrate incubated for 2 hrs in presence of GTP by radioactivity-based assay; assay type: microsomes, Microsome
Method in brief: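 GS IC50 measured using Candida albicans MY1055 microsomal membrane fragments as the enzyme source.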

Aspergillus fumigatus [3] = test: Antifungal activity against Aspergillus fumigatus MF5668 infected in DBA/2N mouse assessed as mouse survival at 3.125 mg/kg, ip bid administered for 7 days starting from 15 to 30 mins post infection and measured up to 21 days relative to control; assay type: functional; details: 168 h, time 7 day
Method in brief: (§1)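 DBA/2N mice were infected IV with A. fumigatus MF5668 (6.7 x 10^5 CFU/mouse) and treated IP bid for 7 days. Percent survival per dose group was scored at the end of the 21-day survival model and compared with the sham-treated control group.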

[4] = Clearance in mouse; assay type: ADME, organism-based; details: in vivo
Aspergillus fumigatus [5] = test: Antifungal activity against Aspergillus fumigatus MF5668 infected in DBA/2N mouse assessed as mean survival time at 6.25 mg/kg, ip bid administered for 7 days starting from 15 to 30 mins post infection and measured up to 21 days; assay type: functional; details: time 7 day
Method in brief: (§2)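 DBA/2N mice were challenged IV with A. fumigatus MF5668 at 6.7 x 10^5 CFU/mouse, then dosed IP twice daily for 7 days. Survival was followed over a 21-day model, and mean survival time in days was recorded per dose group. A sham-treated control group was run alongside.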

Aspergillus fumigatus [6] = test: Antifungal activity against Aspergillus fumigatus MF5668 assessed inhibition of fungal growth by measuring morphological changes measured after 24 hrs by microscopy; assay type: functional; details: read-out: MEC
Method in brief: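 Microdilution per CLSI protocols in RPMI medium. Read-out is the minimum effective concentration (MEC). Run without serum and with 50% human serum.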

Aspergillus fumigatus [7] = test: Antifungal activity against Aspergillus fumigatus MF5668 infected in ip dosed DBA/2N mouse assessed as 90% mouse survival administered bid administered for 7 days starting from 15 to 30 mins post infection and measured up to 21 days; assay type: functional; details: 168 h, time 7 day
Candida albicans [8] = test: Antifungal activity against Candida albicans MY1055 infected in DBA/2 mouse model of disseminated candidiasis assessed as reduction in fungal burden in kidney by measuring log change in colony forming units at 12.5 mg/kg, ip bid for 7 days by TOKA; assay type: functional; details: time 7 day
Method in brief: (§3)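 Murine disseminated candidiasis model (TOKA) in mice challenged with C. albicans MY1055 at 2.44 x 10^4 CFU/mouse. Dosed PO, or IP where stated. Kidneys collected aseptically 7 days after challenge and CFUs/g counted. Change in log CFU/g is relative to sham-treated controls; significance by two-tailed t test. Clearance is the percentage of kidneys below the detection limit.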

Candida albicans [9] = test: Antifungal activity against Candida albicans MY1055 assessed as fungal growth inhibition measured after 24 hrs in presence of 50% mouse serum by liquid microdilution method; assay type: functional
Method in brief: (§4)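 Broth microdilution per CLSI protocols in RPMI medium. Read-out is the MIC, the lowest concentration completely inhibiting fungal growth. Run without serum and with added serum.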

Aspergillus fumigatus [10] = test: Antifungal activity against Aspergillus fumigatus MF5668 infected in DBA/2N mouse assessed as mouse survival at 6.25 mg/kg, ip bid administered for 7 days starting from 15 to 30 mins post infection and measured up to 21 days relative to control; assay type: functional; details: 168 h, time 7 day
Method in brief: as §1

[11] = Oral bioavailability in mouse; assay type: ADME, organism-based; details: in vivo
Method in brief: (§5)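 Oral bioavailability calculated as oral AUC normalized to the IV dose, divided by the IV AUC.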

Candida albicans [12] = test: Antifungal activity against Candida albicans MY1055 infected in ip dosed DBA/2 mouse model of disseminated candidiasis assessed as reduction in fungal burden in kidney administered bid for 7 days by TOKA; assay type: functional; details: 168 h, time 7 day
Method in brief: as §3

Candida albicans [13] = test: Antifungal activity against Candida albicans MY1055 infected in DBA/2 mouse model of disseminated candidiasis assessed as reduction in fungal burden in kidney by measuring log change in colony forming units at 12.5 mg/kg, po bid for 7 days by TOKA; assay type: functional; details: time 7 day
Method in brief: as §3

Candida albicans [14] = test: Antifungal activity against Candida albicans MY1055 assessed as fungal growth inhibition measured after 24 hrs by liquid microdilution method; assay type: functional
Method in brief: as §4

[15] = Dose normalized AUC in po dosed rat; assay type: ADME, organism-based; details: in vivo
Aspergillus fumigatus [16] = test: Antifungal activity against Aspergillus fumigatus MF5668 infected in DBA/2N mouse assessed as mean survival time at 3.125 mg/kg, ip bid administered for 7 days starting from 15 to 30 mins post infection and measured up to 21 days; assay type: functional; details: time 7 day
Method in brief: as §2

[17] = Dose normalized AUC in po dosed mouse; assay type: ADME, organism-based; details: in vivo
Aspergillus fumigatus [18] = test: Antifungal activity against Aspergillus fumigatus MF5668 infected in DBA/2N mouse assessed as mean survival time at 12.5 mg/kg, ip bid administered for 7 days starting from 15 to 30 mins post infection and measured up to 21 days; assay type: functional; details: time 7 day
Method in brief: as §2

Aspergillus fumigatus [19] = test: Antifungal activity against Aspergillus fumigatus MF5668 infected in DBA/2N mouse assessed as mean survival time at 1.56 mg/kg, ip bid administered for 7 days starting from 15 to 30 mins post infection and measured up to 21 days; assay type: functional; details: time 7 day
Method in brief: as §2

[20] = Half life in rat; assay type: ADME; details: in vivo
[21] = Half life in mouse; assay type: ADME, organism-based; details: in vivo
[22] = Oral bioavailability in rat; assay type: ADME, organism-based; details: in vivo
Method in brief: as §5

Aspergillus fumigatus [23] = test: Antifungal activity against Aspergillus fumigatus MF5668 infected in DBA/2N mouse assessed as mouse survival at 12.5 mg/kg, ip bid administered for 7 days starting from 15 to 30 mins post infection and measured up to 21 days relative to control; assay type: functional; details: 168 h, time 7 day
Method in brief: as §1

Candida albicans [24] = test: Antifungal activity against Candida albicans MY1055 infected in DBA/2 mouse model of disseminated candidiasis assessed as reduction in fungal burden in kidney by measuring log change in colony forming units at 25 mg/kg, po bid for 7 days by TOKA; assay type: functional; details: time 7 day
Method in brief: as §3

[25] = Clearance in rat; assay type: ADME; details: in vivo
Candida albicans [26] = test: Antifungal activity against Candida albicans MY1055 infected in DBA/2 mouse model of disseminated candidiasis assessed as reduction in fungal burden in kidney by measuring log change in colony forming units at 6.25 mg/kg, po bid for 7 days by TOKA; assay type: functional; details: time 7 day
Method in brief: as §3

Aspergillus fumigatus [27] = test: Antifungal activity against Aspergillus fumigatus MF5668 infected in DBA/2N mouse assessed as mouse survival at 1.56 mg/kg, ip bid administered for 7 days starting from 15 to 30 mins post infection and measured up to 21 days relative to control; assay type: functional; details: 168 h, time 7 day
Method in brief: as §1

[28] = Oral bioavailability in dog; assay type: ADME, organism-based, Canis lupus familiaris; details: in vivo
Method in brief: as §5

[29] = Oral bioavailability in rhesus monkey; assay type: ADME, organism-based, Macaca mulatta; details: in vivo
Method in brief: as §5

[30] = Dose normalized AUC in po rhesus monkey; assay type: ADME, organism-based, Macaca mulatta; details: in vivo
[31] = Half life in rhesus monkey; assay type: ADME, Macaca mulatta; details: in vivo
[32] = Clearance in dog; assay type: ADME, Canis lupus familiaris; details: in vivo
[33] = Dose normalized AUC in po dosed dog; assay type: ADME, organism-based, Canis lupus familiaris; details: in vivo
[34] = Clearance in rhesus monkey; assay type: ADME, Macaca mulatta; details: in vivo
[35] = Half life in dog; assay type: ADME, Canis lupus familiaris; details: in vivo

Structure (SMILES)	ED50 (Aspergillus fumigatus [1]) [mg/kg]	IC50 [2] [µg/mL]	survival at 3.125 mg/kg (Aspergillus fumigatus [3]) [%]	clearance [4] [mL/min/kg]	MST (Aspergillus fumigatus [5]) [days]	minimal effective concentration (Aspergillus fumigatus [6]) [µg/mL]	ED90 (Aspergillus fumigatus [7]) [mg/kg]	Activity (Candida albicans [8]) [deltalog10CFU]	MIC (Candida albicans [9]) [µg/mL]	survival at 6.25 mg/kg (Aspergillus fumigatus [10]) [%]	bioavailability [11] [%]	ED99 (Candida albicans [12]) [mg/kg]	Activity (Candida albicans [13]) [deltalog10CFU]	MIC (Candida albicans [14]) [µg/mL]	AUC/dose [15] [µM·kg·h/mg]	MST (Aspergillus fumigatus [16]) [days]	AUC/dose [17] [µM·kg·h/mg]	MST (Aspergillus fumigatus [18]) [days]	MST (Aspergillus fumigatus [19]) [days]	half-life [20] [h]	further results
CC(C)[C@@H](C)[C@@]1(C)CC[C@]2(C)[C@H]3CC[C@@H]4[C@@]5(COC[C@@]4(C)[C@@H](OCC4(N)CCOCC4)[C@H](n4ncnc4-c4ccncc4)C5)C3=CC[C@@]2(C)[C@@H]1C(=O)O	11	0.002	10	18	12.5	< 0.03	26	-4	0.25	40	13	3.8	-3.1	< 0.03	0.34	7.3	0.18	14.6	4.1	1.9	half-life [21]: 2.1 h; bioavailability [22]: 30%; survival at 12.5 mg/kg (Aspergillus fumigatus [23]): 60%; Activity (Candida albicans [24]): -3.9 deltalog10CFU; clearance [25]: 20 mL/min/kg; Activity (Candida albicans [26]): -1.4 deltalog10CFU; survival at 1.56 mg/kg (Aspergillus fumigatus [27]): 0%
CC(C)[C@@H](C)[C@@]1(C)CC[C@]2(C)[C@H]3CC[C@@H]4[C@@]5(COC[C@@]4(C)[C@@H](OC[C@](C)(N)C(C)C)[C@H](n4ncnc4-c4ccncc4)C5)C3=CC[C@@]2(C)[C@@H]1C(=O)O	8.2	0.002	30	17	12.4	< 0.03	31	-4.01	0.5	40	31	1.2	-2.9	< 0.03	0.56	10.7	0.42	14.7	4.2	3.9	bioavailability [28]: 21%; bioavailability [29]: 5%; AUC/dose [30]: 0.08 µM·kg·h/mg; half-life [31]: 6.1 h; clearance [32]: 6 mL/min/kg; AUC/dose [33]: 0.9 µM·kg·h/mg; half-life [21]: 4.9 h; clearance [34]: 14 mL/min/kg; bioavailability [22]: 28%; half-life [35]: 9 h; survival at 12.5 mg/kg (Aspergillus fumigatus [23]): 60%; Activity (Candida albicans [24]): -4.5 deltalog10CFU; clearance [25]: 12 mL/min/kg; Activity (Candida albicans [26]): -2.4 deltalog10CFU; survival at 1.56 mg/kg (Aspergillus fumigatus [27]): 0%
